Experimental data as given in ChEMBL document CHEMBL1287788, “2-aminohydroxamic acid derivatives as inhibitors of Bacillus cereus phosphatidylcholine preferred phospholipase C PC-PLC(Bc)” (Bioorg Med Chem, 2010).
pIC50, pKi: −log10 of the molar value.

Legend:
[1] = Cytotoxicity against human A549 cells after 24 hrs by MTT assay; type: cell-based; details: read-out: LD50
Phospholipase C [2] = biological target: T1, Phospholipase C (Bacillus cereus, UniProt P09598); experiment: Non-competitive inhibition of Bacillus cereus phosphatidylcholine preferred phospholipase C by Dixon plot analysis
T1 sequence (P09598 whole entry): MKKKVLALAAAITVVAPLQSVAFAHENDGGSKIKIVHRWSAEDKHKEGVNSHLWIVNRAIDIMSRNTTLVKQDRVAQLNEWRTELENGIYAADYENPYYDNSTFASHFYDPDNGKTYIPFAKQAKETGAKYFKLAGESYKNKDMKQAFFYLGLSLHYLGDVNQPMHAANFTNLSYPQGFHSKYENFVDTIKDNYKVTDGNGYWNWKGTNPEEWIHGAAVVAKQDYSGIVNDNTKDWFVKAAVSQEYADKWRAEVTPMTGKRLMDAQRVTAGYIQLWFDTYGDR

[3] = Critical micelle concentration of the compound; type: physicochemical
Phospholipase C [4] = biological target: T1, Phospholipase C; experiment: Inhibition of Bacillus cereus phosphatidylcholine preferred phospholipase C after 100 seconds
Method in brief: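 Bacillus cereus PC-PLC activity measured by a coupled read-out: phosphorylcholine released by the enzyme is hydrolysed by alkaline phosphatase, and the freed phosphate ions are quantified. Substrate was 1,2-di-n-hexanoyl-sn-glycero-3-phosphocholine at 2 mM final, below its CMC of 11.1 mM. Compound CMC values were determined so the assay ran under non-micellar conditions.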

Phospholipase C [5] = biological target: T1, Phospholipase C; experiment: Uncompetitive inhibition of Bacillus cereus phosphatidylcholine preferred phospholipase C by Dixon plot analysis
[6] = biological target: T2, Phospholipase C (Bacillus cereus) (UniProt P09598); experiment: Irreversible inhibition of Bacillus cereus phosphatidylcholine preferred phospholipase C assessed as residual activity after 10 mins
T2 sequence (whole entry): T1 sequence (P09598 whole entry)

Phospholipase C [7] = biological target: T1, Phospholipase C; experiment: Mixed-type inhibition of Bacillus cereus phosphatidylcholine preferred phospholipase C by Dixon plot analysis

| Compound | CC50 at 24 h [1] [µM] | pKi (Phospholipase C [2]) | CMC [3] [µM] | pIC50 (Phospholipase C [4]) | pKi (Phospholipase C [5]) | Activity [6] [%] | pKi (Phospholipase C [7]) |
| --- | --- | --- | --- | --- | --- | --- | --- |
| CCCCCCCCCCC(NC(=O)OC(C)(C)C)C(=O)N(CCCN(C)C)OCc1ccccc1 (centres undefined) | 6 | 5.60 | 10 | 5.10 | – | – | – |
| CCCCCCCCCCC(N)C(=O)N(CCC[N+](C)(C)C)OCc1ccccc1.Cl.[Cl-] (centres undefined) | 43.4 | – | 141 | 4.30 | – | – | – |
| CCCCCCCCCCC(N)C(=O)N(O)CC[N+](C)(C)C.Cl.[Cl-] (centres undefined) | > 100 | – | > 500 | 4.40 | 4.92 | – | – |
| CCCCCCCCCCC(N)C(=O)N(CC[N+](C)(C)C)OCc1ccccc1.Cl.[Cl-] (centres undefined) | 76.1 | – | > 500 | 5.00 | – | – | – |
| CCCCCCC(N)C(=O)N(CC[N+](C)(C)C)OCc1ccccc1.Cl.[Cl-] (centres undefined) | > 100 | – | > 500 | < 3.30 | – | – | – |
| CCCCCCC(N)C(=O)N(O)CCC[N+](C)(C)C.Cl.[Cl-] (centres undefined) | > 100 | – | > 500 | < 3.30 | – | – | – |
| CCCCCCCCCCCCCCC(NC(=O)OC(C)(C)C)C(=O)N(CC[N+](C)(C)C)OCc1ccccc1.[I-] (centres undefined) | 27.6 | – | > 500 | – | – | 100 | – |
| CCCCCCCCCCCCCCCCCCC(N)C(=O)N(O)CC[N+](C)(C)C.Cl.[Cl-] (centres undefined) | 52.7 | – | 50 | 5.40 | – | – | – |
| CCCCCCC(NC(=O)OC(C)(C)C)C(=O)N(CCC[N+](C)(C)C)OCc1ccccc1.[I-] (centres undefined) | > 100 | – | 221 | 4.11 | – | – | – |
| CCCCCCCCCCC(NC(=O)OC(C)(C)C)C(=O)N(CC[N+](C)(C)C)OCc1ccccc1.[I-] (centres undefined) | 28.2 | – | > 500 | 5.30 | – | – | – |
| CCCCCCCCCCCCCCC(N)C(=O)N(O)CC[N+](C)(C)C.Cl.[Cl-] (centres undefined) | 100 | – | 120 | 5.70 | – | – | – |
| CCCCCCCCCCC(NC(=O)OC(C)(C)C)C(=O)N(CCC[N+](C)(C)C)OCc1ccccc1.[I-] (centres undefined) | 17 | – | 40 | – | – | – | 5.60 |
| CCCCCCC(N)C(=O)N(CCCN(C)C)OCc1ccccc1.Cl.Cl (centres undefined) | > 100 | – | 158 | < 3.30 | – | – | – |
| CCCCCCCCCCC(N)C(=O)N(CCCN(C)C)OCc1ccccc1.Cl.Cl (centres undefined) | 7 | – | 8 | 4.49 | – | – | – |
| CCCCCCC(NC(=O)OC(C)(C)C)C(=O)N(CC[N+](C)(C)C)OCc1ccccc1.[I-] (centres undefined) | > 100 | – | > 500 | 4.25 | – | – | – |
| CCCCCCC(N)C(=O)N(CCC[N+](C)(C)C)OCc1ccccc1.Cl.[Cl-] (centres undefined) | > 100 | – | 210 | 4.00 | – | – | – |
| CCCCCCC(N)C(=O)N(O)CC[N+](C)(C)C.Cl.[Cl-] (centres undefined) | > 100 | – | > 500 | 3.30 | – | – | – |
| CCCCCCCCCCCCCCC(N)C(=O)N(CC[N+](C)(C)C)OCc1ccccc1.Cl.[Cl-] (centres undefined) | 75.3 | – | 90 | 5.40 | – | – | – |
| CCCCCCC(N)C(=O)N(O)CCCN(C)C.Cl.Cl (centres undefined) | > 100 | – | > 500 | < 3.30 | – | – | – |
| CCCCCCC(NC(=O)OC(C)(C)C)C(=O)N(CCCN(C)C)OCc1ccccc1 (centres undefined) | 21 | – | 75 | 4.11 | – | – | – |
| CCCCCCCCCCCCCCCCCCC(NC(=O)OC(C)(C)C)C(=O)N(CC[N+](C)(C)C)OCc1ccccc1.[I-] (centres undefined) | 25.1 | – | 75 | – | – | – | – |
| CCCCCCCCCCCCCCCCCCC(N)C(=O)N(CC[N+](C)(C)C)OCc1ccccc1.Cl.[Cl-] (centres undefined) | 29 | – | 10 | 5.40 | – | – | – |
| CCCCCCCCCCC(N)C(=O)N(O)CCC[N+](C)(C)C.Cl.[Cl-] (centres undefined) | > 100 | – | 97 | 4.24 | – | – | 4.59 |
| CCCCCCCCCCC(N)C(=O)N(O)CCCN(C)C.Cl.Cl (centres undefined) | 40 | – | 79 | 4.00 | – | – | – |
